Activity calls are given as the source filed them.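 The calls were made as follows, unless noted: active = viability loss from added drug above about 55%, and viability with drug at most 40%, in both replicates (limit read from the data, passing the limit was not always enough); inconclusive = both conditions met in only one replicate; inactive = neither replicate meets both conditions.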

A short description of assay [1]: reduced viability of SK-BR-3 breast cancer cells – cell-based, 24 h, human, pilot screen (AID 572;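 active = viability at or below 10% of carrier control in both of two separate runs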;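 also: compound exposure lasted between 18 and 24 h rather than exactly 24 h; 100% = carrier-treated control wells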). Particulars: SK-BR-3 viability, CellTiter-Glo luminescence, at 10 µM, stronger effect = lower value. For orientation: ATP-based viability assays read luminescence as a measure of living cells.
Assay [2] is described as follows: HUVEC growth inhibition – cell-based, human, primary screen (AID 575;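 active = viability at or below 30% in both replicate assays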;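 also: 100% = median of untreated cell wells with 0.1% DMSO on each plate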). Particulars: HUVEC proliferation, CellTiter-Glo luminescence, 72 h; at 10 µM; stronger effect = lower value. In a few lines: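 Test system: primary human umbilical vein endothelial cells; medium: endothelial basal medium with 2% FBS plus growth supplements; dosing: 10 µM compound only; times: 72 h treatment at 37 °C; signal: CTG luminescence; read-out: % viability relative to median vehicle-well signal on each plate; control set: vehicle and MePR control wells; plate: 384-well, collagen-coated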

Assay [3] is described as follows: H69AR cell proliferation blockers – human, duplicate replicates, primary screen (AID 580;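 active = viability at or under a set limit in both replicates, limit being median viability minus 3 SD, cut at about 48% in these data, passing the limit was not always enough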;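 also: 100% = mean luminescence of untreated wells and 0% = no signal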). Particulars: H69AR lung tumor cells viability, ATP luminescence, 72 h; at 10 µM; stronger effect = lower value.
The nature of assay [4]: MRP1 drug-resistance reversers in H69AR cells – cell-based, doxorubicin co-treatment, pilot screen (AID 601). Particulars: CellTiter-Glo, 72 h, at 10 µM; for differential viability (reversal): stronger effect = higher value.
Assay [5] in a line: yeast transport mutant growth inhibition pilot in 384-well plates, post-Golgi transport modulator project (AID 636; in the data active = inhibition above about 31%). The conditions noted are these: absorbance 615 nm, about 18 h, stronger effect = higher value.
Assay [6] can be described thus: growth suppression of yeast trafficking mutant, preliminary HTS, modulators of trafficking downstream of Golgi apparatus project, 1536-format plate, OD 615 nm (AID 637; in the data active = inhibition above about 30%). The conditions noted are these: yeast transport mutant growth, absorbance 615 nm, 18 h; stronger effect = higher value.
Setting [7] is: H69AR cells + 2 uM doxorubicin, measured here: viability with 2 uM doxorubicin, stronger effect = lower value.
Setting [8] is: H69AR cells, compound alone cytotoxicity.

As to `O=C(O)C(c1ccccc1)N1CCCC1` (stereo not drawn), the viability (as a rule, a read-out of living cells in per cent, often relative to untreated cells) was 106% (inactive) in assay [1]; 102% (inactive) in assay [2]; 95.9% (inactive) in assay [3]; 79.5% in assay [4] (setting [7]); 95.9% in assay [4] (setting [8]). Moreover, the differential viability (reversal) in assay [4] (H69AR cells + 2 uM doxorubicin) was 16.4% (inactive). For the same compound, the inhibition (as a rule, the drop in the measured response relative to a control, in per cent) was -5.6% (inactive) in assay [5] and -3.64% (inactive) in assay [6].
As for `Cc1c(C)[n+](=O)c2c(n1[O-])CCCCC2`, the viability in assay [1] was 89% (inactive); in assay [2], 93.5% (inactive); in assay [3] it was 96% (inactive); in assay [4] (setting [7]), 86.3%; in assay [4] (setting [8]), 96%. The differential viability (reversal) in assay [4] (H69AR cells + 2 uM doxorubicin) was 9.67% (inactive). Further, the values for the inhibition in assay [5] and in assay [6] were -1.43% (inactive) and -2.3% (inactive), respectively.
`COc1ccc(-c2nnc(SC(C)C(=O)Nc3nccs3)n2-c2ccccc2)cc1OC` (stereo not drawn): the viability was 105% (inactive) in assay [1]; 83.5% (inactive) in assay [2]; 86.8% (inactive) in assay [3]; 87.4% in assay [4] (setting [7]); 86.8% in assay [4] (setting [8]). Besides, the differential viability (reversal) in assay [4] (H69AR cells + 2 uM doxorubicin) was -0.545% (inactive). The inhibition in assay [5] was -0.96% (inactive); in assay [6], 3.87% (inactive).
In the case of `CCCCN1CN(S(=O)(=O)c2cccs2)c2nc3ccccc3nc21`, the viability in assay [1] was 97% (inactive); in assay [2], 109% (inactive); in assay [3], 83.7% (inactive); in assay [4] (setting [7]), 88.8%; in assay [4] (setting [8]), 83.7%. Moreover, in assay [4] (H69AR cells + 2 uM doxorubicin), the differential viability (reversal) was -5.09% (inactive). Besides, the inhibition in assay [5] is -10.1% (inactive); in assay [6], -4.18% (inactive).
For the compound `Cc1ccc(N(C(C)C(=O)Nc2ccc(S(=O)(=O)N3CCOCC3)cc2)S(C)(=O)=O)cc1` (stereo not drawn), the viability in assay [1] is 87% (inactive); in assay [2], 106% (inactive); in assay [3] it was 99.8% (inactive); in assay [4] (setting [7]) it was 106%; in assay [4] (setting [8]) it was 99.8%. The differential viability (reversal) in assay [4] (H69AR cells + 2 uM doxorubicin) is -6.04% (inactive). Further, the inhibition in assay [5] is -6.3% (inactive); in assay [6], -7.9% (inactive).
Turning to `O=C(COC(=O)CCOc1ccccc1)Nc1ccc(Cl)cn1`, the viability in assay [1] is 75% (inactive); in assay [2], 102% (inactive); in assay [3], 91% (inactive); in assay [4] (setting [7]), 108%; in assay [4] (setting [8]), 91%. In addition, the differential viability (reversal) in assay [4] (H69AR cells + 2 uM doxorubicin) is -17% (inactive). Moreover, the inhibition in assay [5] is -2.74% (inactive); in assay [6], -4.36% (inactive).
Consider `Cc1cccn2c(=O)c3cc(C#N)c(=NC(=O)c4ccncc4)n(Cc4ccco4)c3nc12`, for which the viability in assay [1] is 110% (inactive); in assay [2] it was 64.1% (inactive); in assay [3], 67% (inactive); in assay [4] (setting [7]), 51.7%; in assay [4] (setting [8]), 67%. In assay [4] (H69AR cells + 2 uM doxorubicin), the differential viability (reversal) is 15.3% (inactive). Moreover, the inhibition in assay [5] was -1.58% (inactive); in assay [6], 7.74% (inactive).
As for `CC1(C)CC(=O)C(C=NC(CCC(N)=O)C(=O)O)=C(O)C1` (stereo not drawn), the viability in assay [1] was 96% (inactive); in assay [2], 96.5% (inactive); in assay [3], 91.9% (inactive); in assay [4] (setting [7]) it was 83.3%; in assay [4] (setting [8]), 91.9%. Moreover, the differential viability (reversal) in assay [4] (H69AR cells + 2 uM doxorubicin) was 8.63% (inactive). For the same compound, the figures for the inhibition in assay [5] and in assay [6] were -8.22% (inactive) and 0.18% (inactive), respectively.
Turning to `Cc1cn2c(-c3ccncc3)nnc2s1`, the viability in assay [1] was 144% (inactive); in assay [2] it was 87.4% (inactive); in assay [3] it was 99.8% (inactive); in assay [4] (setting [7]), 92.7%; in assay [4] (setting [8]), 99.8%. Further, in assay [4] (H69AR cells + 2 uM doxorubicin), the differential viability (reversal) was 7.13% (inactive). The values for the inhibition in assay [5] and in assay [6] were -1.23% (inactive) and 3.55% (inactive), respectively.
For `O=S(=O)(NCc1ccccn1)c1ccc2c(c1)OCCO2`, the viability in assay [1] was 115% (inactive); in assay [2], 114% (inactive); in assay [3], 109% (inactive); in assay [4] (setting [7]), 108%; in assay [4] (setting [8]) it was 109%. Besides, the differential viability (reversal) in assay [4] (H69AR cells + 2 uM doxorubicin) was 0.755% (inactive). Further, the inhibition in assay [5] was -0.81% (inactive); in assay [6], 0.18% (inactive).
For the compound `CCCCCCC(c1c(C)n(C)n(-c2ccccc2)c1=O)c1c(C)n(C)n(-c2ccccc2)c1=O`, the viability was 90% (inactive) in assay [1]; 99.9% (inactive) in assay [2]; 80.8% (inactive) in assay [3]; 78.7% in assay [4] (setting [7]); 80.8% in assay [4] (setting [8]). For the same compound, the differential viability (reversal) in assay [4] (H69AR cells + 2 uM doxorubicin) is 2.09% (inactive). Further, the inhibition in assay [5] is -3.47% (inactive); in assay [6], -0.18% (inactive).

(Values after PubChem BioAssay.)
